Data taken from ChEMBL document CHEMBL1149824, “Tasumatrols U-Z, taxane diterpene esters from Taxus sumatrana” (2008).
In brackets after ≈: the same amount, converted by molar mass. Activity calls are given as the source filed them. The rule behind the calls is not given here.

Columns and labels:
Assay type in all cases: functional
Details in all cases: for EC50: read-out: ED50 (the source's name)
[1] = test system: HeLa; experiment: Cytotoxicity against human HeLa cells by MTT assay
Outline: (§1)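 MTT assay on human tumor cell lines (Hep2/Hepa2 […], WiDr colon, HeLa cervical). ED50 is the concentration of test sample giving a 50% reduction in absorbance relative to untreated cells, in µg/mL. Camptothecin served as positive control.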

[2] = test system: HEp-2; experiment: Cytotoxicity against human Hep2 cells by MTT assay; outline: as §1
[3] = test system: WiDr; experiment: Cytotoxicity against human WiDr cells by MTT assay; outline: as §1

Row | Structure (SMILES) | Activity [1] | Activity [2] | Activity [3] | EC50 [1] [µg/mL] | EC50 [2] [µg/mL] | EC50 [3] [µg/mL]
1 | CC(=O)O[C@H]1C[C@H]2OC[C@@]2(OC(C)=O)C2[C@H](OC(=O)c3ccccc3)[C@]3(C(C)(C)O)C[C@H](O)C(C)=C3[C@@]3(O)C(=O)OC[C@]213 (stereo partly specified) | inactive | inactive | inactive |  |  | 
2 | CC(=O)O[C@H]1C[C@H]2[C@@H](O)/C=C3\C[C@](C)(C(=O)[C@H](O)C(=C1C)C2(C)C)[C@@H](OC(C)=O)C[C@@H]3O | inactive | inactive | inactive |  |  | 
3 | CC(=O)O[C@@]12CO[C@@H]1C[C@H](O)[C@@]13COC(=O)[C@]1(O)C1=C(C)CC[C@@]1(C(C)(C)O)[C@@H](OC(=O)c1ccccc1)C32 (stereo partly specified) [TASUMATROL Y] |  |  |  | > 5 | 3.5 (≈ 6.45 µM) | > 5
4 | CC1=C2[C@@]3(O)C(=O)OC(C)(C)[C@]2(CC1)[C@@H](O)C1[C@](O)(CO)[C@@H](OC(=O)c2ccccc2)C[C@H](O)[C@]13C (stereo partly specified) | inactive | inactive | inactive |  |  | 
5 | CC(=O)OC[C@@]12C([C@H](OC(=O)c3ccccc3)[C@]34CCC(C)=C3[C@@]1(O)C(=O)OC4(C)C)[C@]1(OC(C)=O)CO[C@@H]1C[C@@H]2O (stereo partly specified) | inactive | inactive | inactive |  |  | 
6 | CC(=O)OC[C@@]12C([C@H](OC(=O)c3ccccc3)[C@]34C[C@H](O)C(C)=C3[C@@]1(O)C(=O)OC4(C)C)[C@]1(OC(C)=O)CO[C@@H]1C[C@@H]2O (stereo partly specified) | inactive | inactive | inactive |  |  | 
7 | CC[C@@]1(O)C(=O)OCc2c1cc1n(c2=O)Cc2cc3ccccc3nc2-1 [CAMPTOTHECIN] |  |  |  | 0.19 (≈ 0.545 µM) | 0.02 (≈ 0.0574 µM) | 0.07 (≈ 0.201 µM)
